For 97 molecules, cytotoxicity results are on record in ChEMBL document CHEMBL4513216, “Probing the Open Global Health Chemical Diversity Library for Multistage-Active Starting Points for Next-Generation Antimalarials” (ACS Infect Dis, 2020).

The structures appear in SMILES notation.

The data set is described as follows: Toxicity liver stage against HepG2, at 10uM. The class given is cell-based. More on the design: test concentration 10 uM, cell line HepG2-A16-CD81EGFP. The conditions noted are these: human, HepG2-A16-CD81EGFP cells; read-out: INHIBITION
Put shortly: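 Uninfected HepG2-A16-CD81EGFP cells, 3 × 10^3 per well, 1536-well, plated on prespotted compound at 10 μM final, parasite-free screening media added to match infected plates; puromycin 10 μM positive, DMSO 0.5% negative; run in parallel with 48 h PbLuc assay at 37 °C, 5% CO2; viability by CellTiter-Glo luminescence, normalized to controls.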
For `CNC(=O)CN1CCC(NC(=O)C(C)Oc2ccccc2C#N)CC1` (configuration not stated), the cytotoxicity at 10 µM was found to be 1.97%.
For `Cc1cnc2n(c1=O)C(CC(=O)NCc1ccc(F)cc1)CS2` (configuration not stated), the cytotoxicity at 10 µM was found to be 6.47%.
The figure for `O=C(Oc1ccccc1)N1CCC(CNS(=O)(=O)c2cccnc2)CC1` is 11.1%; for `CS(=O)(=O)N[C@@H]1COC[C@@H]2CN(Cc3ccco3)C[C@@H]21` it is -1.43%.
The figure for `O=C(C1=CCCC1)N1C[C@H](OCc2cccnc2)[C@H]2OCCC[C@H]21` is 7.86%.
Regarding `Cc1nc(N2CCCC2)nc2c1CCN(C(=O)C(C)C)CC2`, the cytotoxicity at 10 µM came to 5.02%.
The figure for `Cc1ncsc1CN1CC[C@H]2OCC[C@@]2(C(=O)N(C)C)C1` is 2.93%; for `COCCNC(=O)Cn1c(-c2cccc(Cl)c2)nc(C)c(CCO)c1=O` it is -0.86%; for `CC(O)CNc1c(NCc2ccco2)c(=O)c1=O` (configuration not stated) it is -3.04%.
The figure for `CC(C)CNC(=O)c1ccc2c(c1)nc1n2CCN(Cc2ccco2)C1` is -3.78%; for `CC(=O)N1CCN(C(=O)Cn2ccc3c(Cl)cccc32)CC1` it is -0.643%.
As to `O=C(O)CSC1CCc2ccccc2NC1=O` (configuration not stated), the cytotoxicity at 10 µM amounted to 1.13%.
The figure for `Cc1nn(CCC(=O)N(C)Cc2c(Cl)cnn2C)cc1Br` is 1.29%; for `CCn1c(NCc2ccccn2)nc2c(C)nn(C)c2c1=O` it is 9.51%; for `CC(NC(=O)c1ccc(Cl)cc1)c1nnc(SCC(=O)O)n1C` (configuration not stated) it is -9.35%.
The figure for `CC(=O)N1CCCC(c2ccc(CO)c(-c3c(C)noc3C)n2)C1` (configuration not stated) is -4.09%.
Consider `CC(=O)N1CCC(c2noc(C3CCC(=O)N3)n2)CC1` (configuration not stated), for which the cytotoxicity at 10 µM amounted to 1.64%.
The figure for `CC(C)c1cc(C(=O)N2CCCC(c3cc(=O)nc4n3CCC4)C2)no1` (configuration not stated) is 0.983%; for `Cc1cccc(C)c1Nc1noc2c1CN(C(=O)c1c[nH]nc1C)CC2` it is 6.22%; for `c1cc(CN2CCC[C@@H](Cn3nnc(-c4cnccn4)n3)C2)ccn1` it is -0.45%.
Consider `CN(CC1(C)COC1)C(=O)c1cc(-c2ccn(C)n2)nc2ccccc12`, for which the cytotoxicity at 10 µM was 9.81%.
The figure for `CCSCc1nc(O)c2nnn(C3CCN(Cc4ccoc4)CC3)c2n1` is 4.71%.
The figure for `CCc1ncc(CN2CCC(O)(c3ccccc3F)CC2)cn1` is -4.68%; for `Cc1ccnc(NC(=O)c2cncc(C3CCNCC3)n2)c1` it is -9.48%.
The figure for `Fc1ccc(CN2CCC(c3noc(-c4cnccn4)n3)CC2)cc1F` is 2.35%; for `CC1Cc2ccccc2N1C(=O)Cn1nc(-c2cccs2)cc(N)c1=O` (configuration not stated) it is -10.6%.
On to `Cc1cc(-c2cnc(C)nc2CN(C)C(=O)c2ccccn2)on1`, for which the cytotoxicity at 10 µM was 7.95%.
The figure for `CC(=O)N[C@@H]1C[C@H](c2ccc(OCCO)cc2)OC2(CCOCC2)C1` is -21.2%.
As to `Cc1cc(CCC(N)=O)cc(C2CCCN2Cc2ccccn2)n1` (configuration not stated), the cytotoxicity at 10 µM is -16.7%.
`Cc1nc(C2CCCN2C(=O)CCc2ccccc2)ncc1C(N)=O` (configuration not stated): the cytotoxicity at 10 µM is -19.5%.
For `Nc1nc2nc(C3CCCN(C(=O)c4cncs4)C3)ccc2s1` (configuration not stated), the cytotoxicity at 10 µM is -19.1%.
The figure for `Cn1c(CO)cnc1SC(C(N)=O)c1ccccc1` (configuration not stated) is -48.8%; for `CC(CN1CCOC1=O)NC(=O)c1ccccc1Oc1ccccc1` (configuration not stated) it is 1.2%.
The figure for `Cc1nn2cccnc2c1C(=O)NCc1ccccc1OCC1CC1` is -48.4%.
The figure for `NC(=O)C1CCN(C(=O)NC2CCc3cc(Cl)ccc32)CC1` (configuration not stated) is 1.67%; for `CCc1ccc(C(COC)NC(=O)c2ccc(NC(C)=O)cc2)o1` (configuration not stated) it is -3.91%.
Take `COCc1nccc(C2CCCN(Cc3ccc(C#N)cc3)C2)n1` (configuration not stated): the cytotoxicity at 10 µM came to 6.45%.
With `CCS(=O)(=O)N(C)C1CCN(C(=O)c2cc(C)cc(C)c2)CC1`, the cytotoxicity at 10 µM turned out to be 11.5%.
The figure for `COC(=O)CCNC(=O)c1cnc(Cc2ccc(F)cc2)s1` is -5.87%; for `Cc1noc(C)c1CN(C)C(=O)Nc1cnn(CC2CCCO2)c1` (configuration not stated) it is -2.77%.
On to `CC(O)CN1CCN(C(=O)CN(C)c2ccc(C#N)cn2)CC1` (configuration not stated), for which the cytotoxicity at 10 µM was -0.785%.
The figure for `COCCCNC(=O)c1ccccc1S(C)(=O)=O` is -2.83%; for `NC(=O)CN1CCN(c2ccnc3c(F)ccc(F)c23)CC1` it is 0.315%.
The figure for `Cc1ccc(CN2CCOCC2)cc1NC(=O)c1ccsc1` is 3.22%.
`COc1ccc(-n2ccc(C(=O)N(CCN(C)C)C(C)C)n2)cc1`: the cytotoxicity at 10 µM was -3.29%.
Turning to `CCn1cc(S(=O)(=O)N2CCCSc3ccccc32)cn1`, the cytotoxicity at 10 µM was 9.25%.
The figure for `COCC(C)NC(=O)CN1CCC(C)CC1` (configuration not stated) is -9.32%.
On to `O=S(=O)(NCc1ccc(S(=O)(=O)N2CCCC2)s1)c1ccc(F)cc1Cl`, for which the cytotoxicity at 10 µM was -39.9%.
Turning to `CC(CCNC(=O)N(C)CC1CCOCC1)N1CCCCC1` (configuration not stated), the cytotoxicity at 10 µM was 8.63%.
The figure for `O=C(NCC(F)F)N1CCC(n2ccc(C(F)(F)F)n2)CC1` is -10.2%.
The figure for `NC(=O)CCN1CCC(C(=O)c2cc(F)ccc2F)CC1` is -4.89%; for `COCCn1ccc2cc(NC(C)=O)ccc21` it is -12%.
The figure for `CC(=O)NCC(=O)N1Cc2nccn2CC(CN2CCCC2=O)C1` (configuration not stated) is -76.9%; for `CN1CCN(Cc2ccsc2)Cc2cccnc21` it is -77.9%.
Turning to `NCC1Cc2cc(-c3cncc(C(=O)N4CCCCC4)n3)cc(F)c2O1` (configuration not stated), the cytotoxicity at 10 µM was -51.8%.
Regarding `CCc1nccc(CN2CCC(CNC(=O)Nc3ccccc3)C2)n1` (configuration not stated), the cytotoxicity at 10 µM is 9.99%.
The figure for `O=C(c1cccc(S(=O)(=O)NCCCn2cccn2)c1)N1CCOCC1` is 5.78%; for `OC1CCCN(Cc2cn(CC3CCN(C4CCSCC4)CC3)nn2)C1` (configuration not stated) it is -61%; for `Cc1ccc(C(=O)N2CCC(c3nccn3C(C)C)CC2)c(=O)[nH]1` it is 4.75%.
Regarding `Cc1ccc(CNC(=O)CCN2CCOC(C(F)(F)F)C2)cc1` (configuration not stated), the cytotoxicity at 10 µM stood at 3.71%.
The figure for `CC(C(N)=O)N1CCc2onc(-c3cccc(F)c3)c2C1` (configuration not stated) is 3.38%; for `CC(C)n1cc(CN(Cc2ccc(F)cc2)CC2CCCO2)cn1` (configuration not stated) it is -3.47%; for `Cc1cnn(CCCN2C(=O)CCc3ccccc32)c1` it is 1.39%.
`CC(C)[C@H]1CN(CCS(C)(=O)=O)C[C@@H]1NC(=O)c1ccc(=O)[nH]c1`: the cytotoxicity at 10 µM worked out at 3.06%.
The figure for `O=C(Cc1cccc(O)c1)N1CCC2(CC1)c1ccccc1CC2O` (configuration not stated) is 2.28%; for `Cc1cnn(C2CN(Cc3nc(-c4cccnc4)no3)C2)c1` it is 3.03%.
The figure for `Cc1nc(CN2CCCC2c2c(C)nn(C)c2Cl)oc1C` (configuration not stated) is -3.33%; for `c1ccc(-n2cc(CNCC3CCCN3c3cccnn3)nn2)cc1` (configuration not stated) it is -1.47%; for `CC(C)c1n[nH]c(C2CN(C(=O)c3cc(C(N)=O)cs3)CCO2)n1` (configuration not stated) it is 1.17%.
The figure for `Cc1ncc2c(n1)CN(CC(=O)Nc1cccnc1)CC2` is 0.66%.
Consider `O=C(c1csc(-c2nnc[nH]2)n1)N1CCCCC1Cn1cccn1` (configuration not stated), for which the cytotoxicity at 10 µM was -4.49%.
The figure for `Cc1cn2c(n1)CCC(NC(=O)Cn1cncn1)C2` (configuration not stated) is -3.86%; for `CC(C)c1ncncc1C(=O)N1CCN(Cc2ccsc2)CC1` it is -4.49%.
Turning to `CCc1nc(C2CCCN2C(=O)CCc2cscn2)no1` (configuration not stated), the cytotoxicity at 10 µM is -3.12%.
Consider `Cc1noc(C2CCN(C(=O)CCCNc3ncccn3)CC2)n1`, for which the cytotoxicity at 10 µM was -6.69%.
For `Cc1nc(CC(=O)N2CCn3c(nnc3C(C)C)C2)cs1`, the cytotoxicity at 10 µM was -12.3%.
As for `O=C(NCCc1ccc(F)cc1)NCC(O)c1cccc(F)c1` (configuration not stated), the cytotoxicity at 10 µM was -1.14%.
In the case of `Cc1nccn1C1CCCN(C(=O)c2cccc3c2OCO3)C1` (configuration not stated), the cytotoxicity at 10 µM was -14.1%.
On to `CN(CCCOc1ccccc1)C(=O)CN1CCc2cncnc2C1`, for which the cytotoxicity at 10 µM was -2.06%.
The figure for `CCS(=O)(=O)c1ccccc1N1CCC(NC(=O)c2ccc[nH]2)CC1` is -8.26%; for `O=C(CCc1cscn1)N1CCCC1c1noc(C2CC2)n1` (configuration not stated) it is -10.9%; for `O=C(COCC1CC1)N1CCCC(n2cncn2)C1` (configuration not stated) it is -3.54%.
The figure for `CCOc1ccc(Cl)cc1C1CCCN1` (configuration not stated) is -12.3%; for `Cn1ccc(C(=O)N2C[C@@H]3OCCN(c4ncccn4)[C@@H]3C2)n1` it is 5.7%; for `O=C(C1CCOCC1)N1CCC2(CCN(Cc3nccs3)CC2)CC1` it is -83.1%.
Consider `COCC1CC2(CCN(CC3CC3)CC2)CN1c1ncccn1` (configuration not stated), for which the cytotoxicity at 10 µM was 14.1%.
Consider `O=C(c1n[nH]c2c1CCN(Cc1nccs1)C2)N1CCCC1`, for which the cytotoxicity at 10 µM is -10.7%.
The figure for `CN1CCOCC2(CCCN(C(=O)c3cnccn3)C2)C1` (configuration not stated) is -75.4%; for `CC(C)c1nc(-c2ccnc(N3CCNCC3)n2)no1` it is 1.01%; for `O=C(c1ccccc1F)N1CCCn2c(CN3CCCCC3)nnc2C1` it is -71.5%.
The figure for `Cn1cc(N2CC3(COCCN(Cc4ccsc4)C3)OCC2=O)cn1` (configuration not stated) is 3.55%; for `c1csc(CN2CCCC3(COCCN(c4cnccn4)C3)C2)c1` (configuration not stated) it is -68.7%; for `Cc1noc(C)c1CN1Cc2nccn2CC(CN2CCOCC2)C1` (configuration not stated) it is -82%.
Regarding `COCCO[C@@H]1CCN(Cc2csc(C)n2)[C@H]1Cc1ccccc1`, the cytotoxicity at 10 µM was determined as 5.98%.
In the case of `NC1CCC(CN2CCCn3nc(CNC(=O)C4CCC4)cc3C2)CC1` (configuration not stated), the cytotoxicity at 10 µM is 4.03%.
`CC(C)NC(=O)N1C[C@@H]2C[C@H](C(=O)NCc3ccccc3)[C@H](C1)O2`: the cytotoxicity at 10 µM was -0.594%.
Consider `O=C(NCC1(COc2cnccn2)C[C@@H](O)[C@@H](O)C1)C1CC1` (some centres not stated), for which the cytotoxicity at 10 µM worked out at 7.92%.
